Source: ChEMBL document CHEMBL4316652, “Kenalactams A-E, Polyene Macrolactams Isolated from Nocardiopsis CG3” (J Nat Prod, 2019)
Values after ≈ are worked out from the molar mass of the structure shown. Active and inactive are the calls of the source. The rule behind the calls is not given here.

Columns and labels:
L929 = assay: Cytotoxicity against mouse L929 cells measured after 5 days by MTT assay; type: cell-based
KB 3-1 = assay: Cytotoxicity against human KB3-1 cells measured after 5 days by MTT assay; type: functional, cell-based
MCF7 = assay: Cytotoxicity against human MCF7 cells measured after 5 days by MTT assay; type: functional, cell-based; settings: MCF7, 120 h
PC-3 = assay: Cytotoxicity against human PC3 cells measured after 5 days by MTT assay; type: functional, cell-based; settings: PC-3, 120 h
A549 = assay: Cytotoxicity against human A549 cells measured after 5 days by MTT assay; type: functional, cell-based; settings: A549, 120 h
SK-OV-3 = assay: Cytotoxicity against human SKOV3 cells measured after 5 days by MTT assay; type: functional, cell-based; settings: SK-OV-3, 120 h
Staphylococcus aureus = assay: Antibacterial activity against Staphylococcus aureus Newman by serial dilution method; type: functional
Escherichia coli = assay: Antibacterial activity against Escherichia coli DSM1116 by serial dilution method; type: functional
Bacillus subtilis = assay: Antibacterial activity against Bacillus subtilis DSM10 by serial dilution method; type: functional
Mucor hiemalis = assay: Antifungal activity against Mucor hiemalis DSM 2656 by serial dilution method; type: functional
Method in brief: (§1)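 Fungi were tested by serial dilution in MYG medium (1.0% phytone peptone, 1.0% glucose, 50 mM HEPES, pH 7.0). The top well held 67 μg/mL final, from a 1 mg/mL stock. Methanol served as negative control. The MIC was recorded.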

Candida albicans [1] = assay: Antifungal activity against Candida albicans DSM 1665 by serial dilution method; type: functional; method in brief: as §1
Hepatitis C virus = assay: Antiviral activity against HCV JC1 infected in human Huh7.5 cells assessed as reduction in viral infection treated for 4 hrs followed by compound washout and measured after 3 days by luciferase reporter gene assay; type: functional, organism-based; settings: Hepacivirus hominis
Method in brief: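 Huh-7.5 cells were electroporated with the Luc-Jc1 reporter virus in the presence of compound. After 4 h the inoculum was removed, and the monolayers were washed three times with PBS and given fresh compound-free medium. Cells were lysed at 3 days for luciferase read-out. Runs were in duplicate, reported as mean and standard deviation.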

Candida albicans [2] = assay: Antifungal activity against amphotericin B-resistant Candida albicans; type: functional
Method in brief: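 Broth serial dilution MIC in 96-well plates using MYG medium for fungi (1.0% phytone peptone, 1.0% glucose, 50 mM HEPES, pH 7.0). Compounds were added as 20 µL aliquots of a 1 mg/mL stock, giving 67 μg/mL final in the first well. Methanol served as negative control.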

Trypanosoma brucei = assay: Antimicrobial activity against Trypanosoma brucei; type: functional
[3] = Mus musculus, L929, 120 h, read-out: IC50
[4] = Homo sapiens, KB 3-1, 120 h, read-out: IC50

## CC1=C\C=C\C=C\C=C/C=C\[C@H](C)CNC(=O)/C(C)=C/C=C/C=C/C=C\C=C/[C@H](C)CNC(=O)\C(C)=C\1
L929; [3]
  IC50: 42.2 µM
KB 3-1; [4]
  IC50: 5.4 µM
MCF7
  IC50: 18.1 µM
PC-3
  IC50: 5 µM
A549
  IC50: 32.1 µM
SK-OV-3
  IC50: 10 µM
Staphylococcus aureus
  MIC: 16.7 µg/mL (≈ 33.5 µM)
Escherichia coli
  MIC: inactive
Bacillus subtilis
  MIC: inactive
Mucor hiemalis
  MIC: inactive
Candida albicans [1]
  MIC: inactive
Hepatitis C virus
  Activity: Active

## NYSTATIN
Mucor hiemalis
  MIC: 4.16 µg/mL
Candida albicans [1]
  MIC: 8.8 µg/mL

## C/C(=C\c1csc(C)n1)[C@@H]1C[C@@H]2O[C@]2(C)CCC[C@H](C)[C@H](O)[C@@H](C)C(=O)C(C)(C)[C@@H](O)CC(=O)O1 [PATUPILONE]
L929; [3]
  IC50: 0.00075 µM
KB 3-1; [4]
  IC50: 5.3e-05 µM
MCF7
  IC50: 7.4e-05 µM
PC-3
  IC50: 0.0022 µM
A549
  IC50: 0.004 µM
SK-OV-3
  IC50: 0.00024 µM

## C\C1=C/C=C/C=C/C=C\C=C/[C@H](C)CNC(=O)/C(C)=C/C=C/C=C/C=C\C=C/[C@H](C)CNC1=O
L929; [3]
  IC50: 32.8 µM
KB 3-1; [4]
  IC50: 6.8 µM
MCF7
  IC50: 16.4 µM
PC-3
  IC50: 6.3 µM
A549
  IC50: 16.3 µM
SK-OV-3
  IC50: 14.2 µM
Staphylococcus aureus
  MIC: 66.7 µg/mL (≈ 145 µM)
Escherichia coli
  MIC: inactive
Bacillus subtilis
  MIC: inactive
Mucor hiemalis
  MIC: 66.7 µg/mL (≈ 145 µM)
Candida albicans [1]
  MIC: 66.7 µg/mL (≈ 145 µM)
Hepatitis C virus
  Activity: Active

## CC1=C\C=C\C=C/C=C\[C@H](C)CNC(=O)/C(C)=C/C=C/C(C)=C/C=C/C=C\C=C/[C@H](C)CNC(=O)\C(C)=C\C=C\1
L929; l929
  IC50: Non-Toxic
KB 3-1; [4]
  IC50: 2.4 µM
PC-3
  IC50: 2.1 µM
A549
  IC50: 6.5 µM
SK-OV-3
  IC50: 5.5 µM
Staphylococcus aureus
  MIC: 66.7 µg/mL (≈ 124 µM)

## CC1=C\C=C\C=C\C(C)CNC(=O)/C=C(O)/C=C/C(C)=C/C=C/C(O)C(O)C(O)C(=O)/C=C\C=C\1 (stereo unspecified)
Candida albicans [2]
  MIC: 4 µg/mL (≈ 8.31 µM)

## CC1=C/[C@H](O)[C@H](O)\C=C/C=C/C=C/C=C\C=C/[C@H](C)CNC(=O)/C=C/C=C/1
L929; l929
  IC50: Non-Toxic
KB 3-1; kb 3-1
  IC50: Not Active

## CC1=C/[C@H](O)[C@H](O)\C=C/C=C/C=C/C=C\C=C/[C@H](C)CNC(=O)\C=C/C=C/1
Staphylococcus aureus
  MIC: inactive
Escherichia coli
  MIC: inactive
Bacillus subtilis
  MIC: inactive
Mucor hiemalis
  MIC: inactive
Candida albicans [1]
  MIC: inactive
Hepatitis C virus
  Activity: inactive

## CN(C)[C@@H]1C(O)=C(C(N)=O)C(=O)[C@@]2(O)C(O)=C3C(=O)c4c(O)cccc4[C@@](C)(O)[C@H]3[C@H](O)[C@@H]12 [OXYTETRACYCLINE]
Staphylococcus aureus
  MIC: 0.05 µg/mL (≈ 0.109 µM)
Escherichia coli
  MIC: 1.66 µg/mL (≈ 3.61 µM)
Bacillus subtilis
  MIC: 2.08 µg/mL (≈ 4.52 µM)

## C/C1=C/C=C/C(C)=C/C=C/C=C\C=C/[C@H](C)CNC(=O)/C(C)=C/C=C/C(C)=C/C=C/C=C\C=C/[C@H](C)CNC1=O
Escherichia coli
  MIC: inactive
Bacillus subtilis
  MIC: inactive
Mucor hiemalis
  MIC: inactive
Candida albicans [1]
  MIC: inactive
Hepatitis C virus
  Activity: Active

## CC1=C\C=C\C[C@H](C)NC(=O)/C=C/C=C/C=C/[C@H](C)[C@@H](O)[C@H](O)[C@@H](O)C[C@@H](O)/C=C\C=C\C(C)=C\1
Trypanosoma brucei
  MIC: 0.8 µM (≈ 0.387 µg/mL)
